Assay outcomes deposited in PubChem BioAssay by several laboratories.
UPR XBP1 act: adaptive UPR (XBP1) activation; CHO-XBP1 luciferase reporter, IRE1-XBP1 UPR activation, luminescence; percent of tunicamycin response, DMSO as zero; hit rate 0.33% among 330,000; activation, % at 20 µM;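 active = versus positive control, 20 µM dose yields 30% or more activation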;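 note: 100% = tunicamycin at 10 µg/mL and 0% = DMSO only wells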
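Assay system: IRE1-XBP1 luciferase reporter CHO line. Input: 1000 cells/well. Buffer or medium: F12 with 10% serum. Doses: 20 µM, 1% DMSO. Times: overnight seeding at 37 °C, 6 h compound treatment at 37 °C. Technique: Steady-Glo luciferase glow luminescence, 10 min after reagent addition.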
CHOP inh: inhibitors of CHOP induction in ER stress response | CHO-K1 CHOP-promoter luciferase, tunicamycin-induced, 15-18 h | inhibition, % at 10 µM | hit rate 3.8% among 220,000 | AID 2732;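 active = compounds that reduced the stress-induced luciferase reporter signal by more than about 70% of percent inhibition, limit read from the data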;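 note: 0% = tunicamycin plus vehicle and 100% = wells without tunicamycin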
HCV NS3 hel inh: blocks Hepatitis C virus NS3 helicase unwinding | NS3 helicase DNA unwinding, Cy5 molecular beacon fluorescence | inhibition, % at 10.9 µM | hit rate 0.56% among 290,000;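 active = inhibition above the mean of all tested compounds plus 3 SD, set per campaign, cut at about 35% in these data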;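 note: 0% = DMSO wells and 100% = thioflavine S control wells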
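Assay system: hepatitis C virus NS3 helicase domain fragment enzyme. Also added: annealed dual-labelled DNA beacon duplex, ATP-started. Timing: 1 h reaction at 25 °C, ATP-initiated. Technique: Cy5 fluorescence at 0 and 60 min, beacon hairpin quenching. Evaluation: % inhibition of unwinding. Replication: one well per compound.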
CHOP UPR activ: apoptotic UPR (CHOP) activation | CHO-CHOP luciferase reporter, luminescence; percent of tunicamycin response over DMSO baseline | activation, % at 10 µM | hit rate 0.34% among 330,000 | AID 449763;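 active = at 10 µM dose, activation of 40% or more, normalized to positive control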;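 note: 100% = tunicamycin at 10 µg/mL and 0% = DMSO alone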
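measured by = luciferase luminescence | assay system = CHO-CHOP cells, stable luciferase reporter of PERK-eIF2a-CHOP signalling | amount = 500 reporter cells seeded per well | timing = 6 h compound exposure at 37 °C after overnight seeding | controls = positive tunicamycin 10 µg/mL, negative DMSO alone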
PfM18AAP inh-1: blocks P. falciparum M18 aspartyl aminopeptidase. recombinant PfM18AAP, H-Glu-NHMec fluorogenic cleavage. inhibition, % at 7.35 µM. hit rate 1.2% among 290,000. AID 1822;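 active = inhibition above the campaign mean inhibition over all tested compounds plus 3 SD, cut at about 28% in these data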;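 note: 0% = plate median of test compound wells and 100% = 2 mM ZnCl2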
p97 inhibitor: inhibitors of human p97 ATPase; inhibition, % at 8 µM; recombinant p97 ATPase, Kinase-Glo ATP luminescence, 3 h; AID 1481; hit rate 0.42% among 220,000; in the data active = inhibition above about 15%;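 note: 0% = DMSO vehicle and 100% = wells lacking enzyme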
PfM18AAP inh-2: PfM18AAP inhibition, confirmation. shares compounds with PfM18AAP inh-1. recombinant PfM18AAP, H-Glu-NHMec fluorogenic cleavage. inhibition, % at 7.35 µM. hit rate 28% among 2,400;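 active = mean inhibition over replicate wells above the hit cutoff set for the earlier primary screen, cut at about 29% in these data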;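 note: 0% = median of test compound wells and 100% = 2 mM ZnCl2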
CTSL1 confirm: Cathepsin L (human) inhibition, confirmation; shares compounds with PfM18AAP inh-1; purified cathepsin L1, Z-Leu-Arg-MCA fluorescence; inhibition, % at 5.96 µM; 2,400 tested, under 10 active;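 active = average inhibition across replicates above the hit cutoff set in the earlier primary screen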;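 note: 0% = median of test compound wells and 100% = Z-Phe-Ala-diazomethylketone 1 µM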
Target sequence (P07711 whole entry, looked up): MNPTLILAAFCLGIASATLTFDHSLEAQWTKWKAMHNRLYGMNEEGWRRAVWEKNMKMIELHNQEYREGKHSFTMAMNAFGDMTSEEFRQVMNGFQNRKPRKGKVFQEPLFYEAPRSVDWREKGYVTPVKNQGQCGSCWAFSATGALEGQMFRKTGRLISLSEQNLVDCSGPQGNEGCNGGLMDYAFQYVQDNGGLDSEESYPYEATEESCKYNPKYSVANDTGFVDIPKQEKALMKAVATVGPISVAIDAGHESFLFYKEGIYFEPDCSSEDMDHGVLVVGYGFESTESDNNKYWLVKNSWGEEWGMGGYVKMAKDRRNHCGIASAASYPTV
CHOP confirm: confirmation of CHOP induction inhibitors. CHO-CHOP promoter luciferase reporter, tunicamycin-induced, luminescence. hit rate 45% among 2,100. shares compounds with CHOP inh. inhibition, % at 10 µM;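 active = mean of three repeat readings of reporter signal inhibition above a set limit, cut at about 70% in these data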;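 note: 0% = tunicamycin plus vehicle and 100% = wells lacking tunicamycin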
* marks the source's active call; other numbers are inactive results; / = no result shown. This is a sample that favours compounds with a hit; in the whole collection about 4.5% have one here.

SMILES | UPR XBP1 act | CHOP inh | HCV NS3 hel inh | CHOP UPR activ | PfM18AAP inh-1 | p97 inhibitor | CHOP confirm | others
O=c1[nH]c(=O)n(-c2ccccc2F)c(O)c1/C=C1\C=Nc2ccccc21 | 1 | / | 11 | 0 | 42* | / | / | PfM18AAP inh-2=41*;CTSL1 confirm=-2
CCOc1ccc(N2C(=O)NC(=O)/C(=C/c3cnc(SC)nc3)C2=O)cc1 | -4 | -11 | 32 | -1 | 10 | -2 | /
Cc1ccc(-c2cc(-c3ccccc3)cc(-c3ccccc3)[n+]2-c2ccccc2)cc1 | -4 | / | / | 29 | / | / | /
COC(=O)C1=CO[C@@H](C)[C@@H]2CN3CC[C@@]4(C(=O)Nc5ccccc54)[C@@H]3C[C@H]12 | 0 | 10 | 1 | 0 | -3 | -5 | /
O=c1[nH]c(=O)n(-c2cccc(Cl)c2)c(O)c1/C=N/c1ccccn1 | -4 | 33 | 15 | -2 | -7 | 3 | /
COC(=O)[C@]12OC[C@]34C([C@@H](O)[C@@H]1O)[C@]1(C)CC(=O)C(O)=C(C)[C@@H]1C[C@H]3OC(=O)[C@H](O)[C@@H]24 (some centres not stated) | -4 | 104* | / | -5 | / | / | 108*
O=C1NC(=O)C(=Cc2ccc(-c3cc(Cl)ccc3[N+](=O)[O-])o2)C(=O)N1 | / | 105* | 14 | / | 20 | 4 | -60
COc1ccc2nc(/N=C/c3c(O)n(-c4cccc(Cl)c4)c(=O)[nH]c3=O)sc2c1 | 1 | -32 | 7 | 2 | 13 | 2 | /
O=C1NC(=O)C(CCc2ccncc2)(CCc2ccccn2)C(=O)N1c1ccc(Br)cc1 (configuration not stated) | -3 | -7 | -1 | -1 | 4 | -2 | /
C/C=C(\C)C(=O)OC1C(C)=C2C(C1OC(=O)CCCCC)C(C)(OC(C)=O)CC(OC(=O)CCC)C1(O)C2OC(=O)C1(C)O (configuration not stated) | 61* | 105* | / | 22 | / | / | 125*
CCOC(=O)c1c(-n2c(C)cc(C=C3C(=O)NC(=O)NC3=O)c2C)sc2c1CCCC2 | 0 | 96* | 7 | 5 | 1 | 0 | 42
NS(=O)(=O)c1ccc(N=Nc2c(O)[nH]c(=S)[nH]c2=O)cc1 | -4 | 17 | 23 | 1 | 32* | 8 | / | PfM18AAP inh-2=11;CTSL1 confirm=14
O=C1NC(=O)C(=Cc2ccc(SC3CCCCC3)o2)C(=O)N1 | 1 | 108* | 21 | 2 | 18 | 2 | 55
C[C@H]1C[C@@H](C)C(=O)[C@@H]([C@H](O)CC2CC(=O)NC(=O)C2)C1 | -5 | 103* | 0 | -5 | -1 | -4 | 110*
COc1ccc(-n2c(O)c(/C=C3\C=Nc4ccc(Br)cc43)c(=O)[nH]c2=O)cc1 | 7 | / | 15 | 7 | 27 | / | /
O=c1[nH]c(=O)n(-c2ccc(F)cc2)c(O)c1/C=C1\C=Nc2ccccc21 | -5 | / | 27 | 3 | 32* | / | / | PfM18AAP inh-2=29*;CTSL1 confirm=-5
O=C(N/N=C/C1C(=O)NC(=S)N(c2ccccc2)C1=O)c1cc(Br)c(O)c(Br)c1 (configuration not stated) | -1 | 12 | 32 | -1 | 6 | 12 | /
CCN(CC)c1ccc(N=Cc2c(O)n(-c3ccc(OC)cc3)c(=O)[nH]c2=O)cc1 | -3 | -32 | 25 | 1 | 42* | 3 | / | PfM18AAP inh-2=-35;CTSL1 confirm=1
COC(=O)C[C@]1(C(=O)OC)CN(C#N)N(c2ccc(Cl)cc2)C12c1ccccc1-c1ccccc12 | -7 | / | -17 | -10 | 4 | 1 | 129*
CCN1CCN(Cc2cc3c(cc2[N+](=O)[O-])OCO3)CC1 | -3 | / | 17 | 1 | 48* | / | / | PfM18AAP inh-2=5;CTSL1 confirm=-2
CCOc1ccc(-n2c(O)c(C=Nc3ccc(N4CCOCC4)cc3)c(=O)[nH]c2=O)cc1 | -3 | 23 | 7 | -2 | 3 | 4 | /
CCN(CC)c1ccc(N=Cc2c(O)n(CCC3=CCCCC3)c(=O)[nH]c2=O)cc1 | 11 | 43 | 5 | -1 | 13 | 5 | /
NCCc1ccc(OCc2ccccc2)c(OCc2ccccc2)c1 | 29 | / | / | 5 | / | / | /
O=c1c2ccccc2nc(/C=C/c2ccc(O)c(O)c2)n1-c1ccccc1 | 13 | / | 29 | 4 | 63* | / | / | PfM18AAP inh-2=41*;CTSL1 confirm=0
Cc1cccc(NP(=O)(Oc2ccccc2F)Oc2ccccc2F)c1C | -3 | 58 | -3 | 1 | -3 | -7 | /
SMILES | UPR XBP1 act | CHOP inh | HCV NS3 hel inh | CHOP UPR activ | PfM18AAP inh-1 | p97 inhibitor | CHOP confirm | others
CCN1C(=O)C(=Cc2ccc(C)s2)C(=O)N(CC)C1=S | 9 | 106* | -1 | 9 | -5 | 4 | -23
CCCCC(C)C(OC(=O)CC(CC(=O)O)C(=O)O)C(CC(C)CC(O)CCCCC(O)CC(O)C(C)N)OC(=O)CC(CC(=O)O)C(=O)O (configuration not stated) | -2 | 23 | 25 | 0 | -2 | 2 | /
C=C1C2C[C@H](O)C(C)(C)[C@@]2(O)[C@H](O)C[C@]23C[C@@](C)(O)[C@H](CC[C@H]12)[C@H]3OC(C)=O (some centres not stated) | -3 | -4 | 11 | -2 | 4 | 5 | /
CCCCCn1c(=O)c(C(=O)Nc2ccccn2)c(O)c2ccccc21 | -2 | / | -5 | 15 | -7 | / | /
C=CCn1c(O)c(C=Nc2ccc(N(CC)CC)cc2)c(=O)[nH]c1=O | 2 | 71* | 29 | 0 | 50* | -2 | / | PfM18AAP inh-2=-29;CTSL1 confirm=1
O=P(Nc1cccc(Cl)c1)(Oc1ccccc1)Oc1ccccc1 | -2 | -13 | -6 | 2 | -6 | -6 | /
O=c1[nH]sc2cc(F)ccc12 | / | 14 | 1 | / | 58* | 4 | / | PfM18AAP inh-2=37*;CTSL1 confirm=0
COc1ccc(NC2=NCCCS2)cc1OC | -5 | / | 3 | -1 | 8 | / | /
CCOC(=O)C1(CCOc2ccccc2)CCN(Cc2ccc(C)s2)CC1 | -2 | 101* | -13 | -1 | -3 | -2 | 57
COC(=O)[C@@H]1[C@@H](C(=O)OC)C2(c3ccccc3-c3ccccc32)N(c2ccc(Cl)cc2)N1C#N | -7 | 109* | -2 | -10 | 0 | 1 | 124*
O=P(O)(Oc1ccccc1)OC(c1ccccc1)C(F)(F)C(F)(F)F (configuration not stated) | -3 | 2 | 16 | 3 | 3 | 2 | /
O=C(CSC1c2ccccc2-c2ccccc21)N/N=C/c1ccccc1O | 1 | 100* | -2 | -3 | 14 | -3 | 118*
O=[N+]([O-])c1ccc(Cl)c(Cl)c1Cl | 0 | / | / | 1 | / | / | /
C=CC1CN2CCC1CC2c1[nH]c2ccccc2c1CCO (configuration not stated) | 0 | 18 | 11 | 2 | 0 | -3 | /
CCOc1ccc(NC(=O)N2C[C@H]3C[C@@H](C2)c2cccc(=O)n2C3)cc1 | -2 | / | -18 | 1 | 11 | / | /
